For 39 compounds, IC50 results are on record in ChEMBL document CHEMBL1131415, “Structure-activity relationships for antiplasmodial activity among 7-substituted 4-aminoquinolines” (J Med Chem, 1998).

Common to all, as to format: functional, organism-based
Test [1] concerns Plasmodium falciparum. The test is described as follows: In vitro antiplasmodial activity against chloroquine-sensitive Plasmodium falciparum Haiti 135. In short, it runs like this: (§1)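 Cloned P. falciparum (chloroquine-susceptible Haiti-13524 or chloroquine-resistant Indochina I), synchronous early ring stage, 2% red cell suspension at 0.2% parasitemia. Exposed to varying AQ concentrations 48 h, then same concentrations plus 0.5 µCi 3H-hypoxanthine for additional 18 h. IC50 from linear regression of percent inhibition of 3H-hypoxanthine accumulation vs log concentration; triplicate determinations, chloroquine control.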

Test [2] has as its system Plasmodium falciparum. The test is described as follows: In vitro antiplasmodial activity against chloroquine-resistant Plasmodium falciparum Indochina I. The gist of the method:
as §1

The test system of test [3] is Plasmodium falciparum. The test is described as follows: In vitro anti-plasmodial activity against chloroquine-resistant Plasmodium falciparum Indochina I. In short, it runs like this: as §1

Broadly, the IC50 is the point on the concentration scale where inhibition reaches its midpoint. A high value points to weaker potency. With `CCN(CC)CCCNc1ccnc2cc(C(F)(F)F)ccc12`, the results for the IC50 with Plasmodium falciparum [1] and in the test on Plasmodium falciparum [2] were 0.015 µM and 0.018 µM, respectively.

For `CCN(CC)CCCC(C)Nc1ccnc2cc(Br)ccc12` (stereo not drawn), the IC50 amounted to 0.005 µM with Plasmodium falciparum [1] and 0.09 µM in the test on Plasmodium falciparum [2].

Regarding `CCN(CC)CCNc1ccnc2cc(Br)ccc12`, the IC50 in the test with Plasmodium falciparum [1] and with Plasmodium falciparum [2] was 0.007 µM each time.

Take `CCN(CC)CC(C)Nc1ccnc2cc(Br)ccc12` (stereo not drawn): the IC50 in the test on Plasmodium falciparum [1] was 0.011 µM; in the test on Plasmodium falciparum [2], 0.012 µM.

In the case of `CCN(CC)CCCNc1ccnc2cc(I)ccc12`, the concentration for half-maximal inhibition (IC50) in the test on Plasmodium falciparum [1] came to 0.003 µM; in the test with Plasmodium falciparum [2] it was 0.004 µM.

As to `CCN(CC)CCCCCCCCCCNc1ccnc2cc(OC)ccc12`, the IC50 in the test with Plasmodium falciparum [1] was found to be 0.01 µM; in the test with Plasmodium falciparum [3] it was 0.17 µM.

Turning to `CCN(CC)CCCCCCCCCCCCNc1ccnc2cc(F)ccc12`, the half-inhibitory concentration (IC50) with Plasmodium falciparum [1] came to 0.008 µM; in the test on Plasmodium falciparum [3] it was 0.025 µM.

As for `CCN(CC)CCCC(C)Nc1ccnc2cc(F)ccc12` (stereo not drawn), the IC50 in the test with Plasmodium falciparum [1] amounted to 0.02 µM; in the test with Plasmodium falciparum [2], 0.5 µM.

`CCN(CC)CCCCCCCCCCNc1ccnc2cc(C(F)(F)F)ccc12`: the half-maximal inhibitory concentration (IC50) in the test on Plasmodium falciparum [1] turned out to be 0.01 µM; in the test on Plasmodium falciparum [3] it was 0.02 µM.

Consider `CCN(CC)CCCCCCCCCCNc1ccnc2cc(F)ccc12`, for which the IC50 in the test on Plasmodium falciparum [1] worked out at 0.007 µM; in the test with Plasmodium falciparum [3], 0.04 µM.

Regarding `CCN(CC)CCCNc1ccnc2cc(F)ccc12`, the IC50 with Plasmodium falciparum [1] was found to be 0.023 µM; in the test with Plasmodium falciparum [2], 0.12 µM.

For the compound `CCN(CC)CCCCCCCCCCCCNc1ccnc2cc(C(F)(F)F)ccc12`, the figures for the IC50 in the test with Plasmodium falciparum [1] and in the test with Plasmodium falciparum [3] were 0.005 µM and 0.025 µM, respectively.

In the case of `CCN(CC)CCCCCNc1ccnc2cc(Cl)ccc12`, the IC50 was found to be 0.006 µM in the test on Plasmodium falciparum [1] and 0.058 µM in the test on Plasmodium falciparum [2].

In the case of `CCN(CC)CCCNc1ccnc2cc(Br)ccc12`, the figures for the half-inhibitory concentration (IC50) with Plasmodium falciparum [1] and with Plasmodium falciparum [2] were 0.004 µM and 0.006 µM, respectively.

Regarding `CCN(CC)CCCC(C)Nc1ccnc2cc(C(F)(F)F)ccc12` (stereo not drawn), the IC50 was 0.016 µM in the test on Plasmodium falciparum [1] and 0.045 µM with Plasmodium falciparum [2].

In the case of `CCN(CC)CCNc1ccnc2cc(F)ccc12`, the results for the half-inhibitory concentration (IC50) in the test with Plasmodium falciparum [1] and in the test on Plasmodium falciparum [2] were 0.035 µM and 0.06 µM, respectively.

With `CCN(CC)CC(C)Nc1ccnc2cc(C(F)(F)F)ccc12` (stereo not drawn), the IC50 in the test with Plasmodium falciparum [1] and in the test with Plasmodium falciparum [2] was 0.05 µM each time.

In the case of `CCN(CC)CCNc1ccnc2cc(I)ccc12`, the IC50 in the test with Plasmodium falciparum [1] and in the test with Plasmodium falciparum [2] was 0.006 µM each time.

Turning to `CCN(CC)CCNc1ccnc2cc(OC)ccc12`, the IC50 in the test on Plasmodium falciparum [1] was found to be 0.048 µM; in the test with Plasmodium falciparum [2] it was 0.155 µM.

`CCN(CC)CCCNc1ccnc2cc(Cl)ccc12`: the half-maximal inhibitory concentration (IC50) in the test on Plasmodium falciparum [1] is 0.005 µM; in the test with Plasmodium falciparum [2] it was 0.006 µM.

Regarding `CCN(CC)CCCCCCCCCCCCNc1ccnc2cc(Br)ccc12`, the figures for the IC50 in the test on Plasmodium falciparum [1] and with Plasmodium falciparum [3] were 0.008 µM and 0.018 µM, respectively.

On to `CCN(CC)CCCNc1ccnc2cc(OC)ccc12`, for which the 50% inhibitory concentration (IC50) in the test with Plasmodium falciparum [1] turned out to be 0.15 µM; in the test on Plasmodium falciparum [2], 0.9 µM.

For the compound `CCN(CC)CCCCCCCCCCCCNc1ccnc2cc(Cl)ccc12`, the half-inhibitory concentration (IC50) with Plasmodium falciparum [1] worked out at 0.013 µM; in the test on Plasmodium falciparum [3], 0.011 µM.

`CCN(CC)CCCCCCCCCCCCNc1ccnc2cc(OC)ccc12`: the half-inhibitory concentration (IC50) with Plasmodium falciparum [1] stood at 0.017 µM; in the test with Plasmodium falciparum [3] it was 0.09 µM.

As for `CCN(CC)CC(C)Nc1ccnc2cc(Cl)ccc12` (stereo not drawn), the concentration for half-maximal inhibition (IC50) with Plasmodium falciparum [1] turned out to be 0.008 µM; with Plasmodium falciparum [2], 0.01 µM.

As to `CCN(CC)CCCCCCCCCCNc1ccnc2cc(Br)ccc12`, the IC50 with Plasmodium falciparum [1] turned out to be 0.006 µM; in the test on Plasmodium falciparum [3], 0.017 µM.

As for `CCN(CC)CCCCCCCCCCNc1ccnc2cc(Cl)ccc12`, the IC50 in the test with Plasmodium falciparum [1] was determined as 0.006 µM; with Plasmodium falciparum [3], 0.013 µM.

In the case of `CCN(CC)CC(C)Nc1ccnc2cc(F)ccc12` (stereo not drawn), the half-inhibitory concentration (IC50) in the test on Plasmodium falciparum [1] was found to be 0.03 µM; with Plasmodium falciparum [2], 0.06 µM.

As for `CCN(CC)CCNc1ccnc2cc(C(F)(F)F)ccc12`, the half-inhibitory concentration (IC50) in the test on Plasmodium falciparum [1] stood at 0.03 µM; in the test on Plasmodium falciparum [2] it was 0.041 µM.

For the compound `CCN(CC)CCCCNc1ccnc2cc(Cl)ccc12`, the IC50 with Plasmodium falciparum [1] was found to be 0.005 µM; with Plasmodium falciparum [2] it was 0.051 µM.

For the compound `CCN(CC)CCCCCCCCCCNc1ccnc2cc(I)ccc12`, the 50% inhibitory concentration (IC50) with Plasmodium falciparum [1] was 0.006 µM; in the test on Plasmodium falciparum [3] it was 0.016 µM.

With `CCN(CC)CCCC(C)Nc1ccnc2cc(OC)ccc12` (stereo not drawn), the IC50 was 0.055 µM in the test with Plasmodium falciparum [1] and 3 µM in the test on Plasmodium falciparum [2].

As for `CCN(CC)CCCCCCCCNc1ccnc2cc(Cl)ccc12`, the half-inhibitory concentration (IC50) is 0.004 µM with Plasmodium falciparum [1] and 0.041 µM with Plasmodium falciparum [3].

With `CCN(CC)CCCCCCNc1ccnc2cc(Cl)ccc12`, the half-maximal inhibitory concentration (IC50) came to 0.005 µM in the test on Plasmodium falciparum [1] and 0.056 µM in the test with Plasmodium falciparum [2].

With `CCN(CC)CCNc1ccnc2cc(Cl)ccc12`, the figures for the IC50 in the test with Plasmodium falciparum [1] and in the test with Plasmodium falciparum [2] were 0.007 µM and 0.005 µM, respectively.

As for `CCN(CC)CCCC(C)Nc1ccnc2cc(I)ccc12` (stereo not drawn), the half-inhibitory concentration (IC50) in the test with Plasmodium falciparum [1] worked out at 0.004 µM; in the test with Plasmodium falciparum [2], 0.035 µM.

`CCN(CC)CCCCCCCCCCCCNc1ccnc2cc(I)ccc12`: the figures for the half-maximal inhibitory concentration (IC50) with Plasmodium falciparum [1] and in the test on Plasmodium falciparum [3] were 0.01 µM and 0.02 µM, respectively.

`CCN(CC)CC(C)Nc1ccnc2cc(I)ccc12` (stereo not drawn): the IC50 in the test with Plasmodium falciparum [1] and in the test with Plasmodium falciparum [2] was 0.007 µM in each case.

As to `CCN(CC)CC(C)Nc1ccnc2cc(OC)ccc12` (stereo not drawn), the IC50 is 0.094 µM in the test on Plasmodium falciparum [1] and 0.18 µM in the test on Plasmodium falciparum [2].
